Results on seven compounds are retold here after ChEMBL document CHEMBL3045565, “Microwave synthesis, characterization and bio-efficacy evaluation of novel chalcone based 6-carbethoxy-2-cyclohexen-1-one and 2H-indazol-3-ol derivatives” (Eur J Med Chem, 2013).

Molecules are shown by their SMILES. Values after ≈ are worked out from the molar mass of the structure shown.

Assay type in all cases: functional
For test [1], the system named is Radical scavenging activity. Description: Antioxidant activity assessed as DPPH free radical scavenging activity at 400 ug/mL after 20 min by UV-Vis spectrophotometric analysis. In a few lines:
(§1)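 DPPH radical scavenging: samples were held at room temperature for 20 min in the dark, and absorbance was read at 517 nm. The control contained DMSO without compound, and methanol was used for baseline correction. Scavenging percentage was calculated from the absorbances.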
Background: DPPH is a stable violet radical that fades when it is reduced.

In test [2] the test system is Radical scavenging activity. In words: Antioxidant activity assessed as DPPH free radical scavenging activity after 20 min by UV-Vis spectrophotometric analysis. Set-up: concentration or dose not given beside the values. In a few lines: as §1
The subject of test [3] is Radical scavenging activity. Description: Antioxidant activity assessed as DPPH free radical scavenging activity at 20 ug/mL after 20 min by UV-Vis spectrophotometric analysis. An outline of the steps: as §1
The test system of test [4] is Radical scavenging activity. In words: Antioxidant activity assessed as DPPH free radical scavenging activity at 100 ug/mL after 20 min by UV-Vis spectrophotometric analysis. In a few lines: as §1
The subject of the next test is Bacillus pumilus. In words: Antibacterial activity against Bacillus pumilus MTCC 2466 assessed as growth inhibition at 100 ug/disk after 24 hr by disk diffusion method. As to conditions: MTCC 2466, 24 h, read-out: DIZ. An outline of the steps: (§2)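 Disk diffusion on nutrient agar. Strains kept on NA slants at 37 °C and subcultured in nutrient broth before testing. A log-phase culture was spread on solidified medium, and sterile disks were loaded with compound from DMSO stock. DMSO served as control, with commercial antibiotics for reference. Plates ran 24 h at 37 °C, and inhibition zones (mm) were read in quadruplicate.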

A further test deals with Xanthomonas oryzae. Description: Antibacterial activity against Xanthomonas oryzae ITCC B-47 assessed as as growth inhibition at 100 ug/disk after 24 hr by disk diffusion method. The conditions noted are these: ITCC B-47, 24 h, read-out: DIZ. On the technique in general: In agar diffusion tests the substance spreads into inoculated agar from a disc or well.
The test system of test [5] is Radical scavenging activity. In words: Antioxidant activity assessed as DPPH free radical scavenging activity at 60 ug/mL after 20 min by UV-Vis spectrophotometric analysis. In a few lines: as §1
The subject of another test is Bacillus thuringiensis. In words: Antibacterial activity against Bacillus thuringiensis MTCC 6941 assessed as growth inhibition at 100 ug/disk after 24 hr by disk diffusion method. The conditions noted are these: MTCC 6941, 24 h, read-out: DIZ. An outline of the steps: as §2
The subject of a further test is Athelia rolfsii. In words: Antifungal activity against Athelia rolfsii ITCC 6181 by food poisoning method. The conditions noted are these: Agroathelia rolfsii. An outline of the steps:
(§3)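 Poisoned food technique on PDA at several concentrations. A 5 mm mycelial plug from the growing edge of a 2-week-old colony was placed inoculum-side down at the plate centre. Plates incubated at 27 °C until control growth was nearly complete. Colony diameter measured, percent inhibition calculated against control, LC50 derived. Four replicates per treatment.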

In test [6] the test system is Radical scavenging activity. Description: Antioxidant activity assessed as DPPH free radical scavenging activity at 300 ug/mL after 20 min by UV-Vis spectrophotometric analysis. In a few lines: as §1
Test [7] deals with Radical scavenging activity. Description: Antioxidant activity assessed as DPPH free radical scavenging activity at 40 ug/mL after 20 min by UV-Vis spectrophotometric analysis. In a few lines:
as §1

The next test concerns Rhizoctonia solani. In words: Antifungal activity against Rhizoctonia solani ITCC 5563 by food poisoning method. An outline of the steps:
as §3

In test [8] the test system is Radical scavenging activity. Description: Antioxidant activity assessed as DPPH free radical scavenging activity at 80 ug/mL after 20 min by UV-Vis spectrophotometric analysis. In a few lines: as §1
In a further test the test system is Staphylococcus aureus. Description: Antibacterial activity against Staphylococcus aureus MTCC 3160 assessed as growth inhibition at 100 ug/disk after 24 hr by disk diffusion method. As to conditions: MTCC 3160, 24 h, read-out: DIZ. In a few lines:
as §2

Test [9] deals with Radical scavenging activity. In words: Antioxidant activity assessed as DPPH free radical scavenging activity at 500 ug/mL after 20 min by UV-Vis spectrophotometric analysis. An outline of the steps: as §1
For a further test, the system named is Pseudomonas aeruginosa. In words: Antibacterial activity against Pseudomonas aeruginosa MTCC 2581 assessed as growth inhibition at 100 ug/disk after 24 hr by disk diffusion method. As to conditions: MTCC 2581, 24 h, read-out: DIZ. In a few lines:
as §2

Test [10] deals with Radical scavenging activity. Description: Antioxidant activity assessed as DPPH free radical scavenging activity at 200 ug/mL after 20 min by UV-Vis spectrophotometric analysis. An outline of the steps:
as §1

Another test concerns Klebsiella pneumoniae. Description: Antibacterial activity against Klebsiella pneumoniae MTCC 7028 assessed as growth inhibition at 100 ug/disk after 24 hr by disk diffusion method. The conditions noted are these: MTCC 7028, 24 h, read-out: DIZ. An outline of the steps: as §2
Test [11] concerns Radical scavenging activity. Description: Antioxidant activity assessed as DPPH free radical scavenging activity at 10 ug/mL after 20 min by UV-Vis spectrophotometric analysis. An outline of the steps:
as §1

Another test concerns Dickeya chrysanthemi. Description: Antibacterial activity against Erwinia chrysanthemi ITCC B-40 assessed as as growth inhibition at 100 ug/disk after 24 hr by disk diffusion method. As to conditions: ITCC B-40, 24 h, read-out: DIZ. An outline of the steps:
as §2

A word on the IC50: it is the concentration needed to halve the response being measured. What is called LC50 is the concentration that kills 50% of the test population. For `COc1cc(C2CC(c3ccccc3)=Cc3n[nH]c(O)c32)cc(OC)c1OC` (configuration not stated), the Activity in test [1] was found to be 90.5%; in test [2] it was 67.1%; in test [3], 31.5%; in [4] it was 91.8%; in test [5], 86.4%; in [6] it was 91.2%. Besides, the Activity in [7] came to 67.1%; in test [8] it was 90.7%; in test [9], 90.8%; in test [10], 92.3%; in test [11], 18.1%. Moreover, the IC50 in test [2] stood at 22.28 µg/mL (≈ 58.9 µM). The zone of inhibition at 100 µg/disc with Bacillus pumilus, in the test with Xanthomonas oryzae, with Bacillus thuringiensis, with Staphylococcus aureus, in the test on Pseudomonas aeruginosa and in the test with Klebsiella pneumoniae was 0 mm each time. Further, in the test on Dickeya chrysanthemi, the zone of inhibition at 100 µg/disc came out at 0 mm. In addition, the results for the LC50 with Athelia rolfsii and in the test with Rhizoctonia solani were 1020 µg/mL (≈ 2710 µM) and 917 µg/mL (≈ 2420 µM), respectively.
Regarding `COc1ccc(C2=Cc3n[nH]c(O)c3C(c3ccc(OC)c(OC)c3)C2)cc1` (configuration not stated), the Activity in test [1] was 90.5%; in test [2] it was 65.3%; in test [3], 29.2%; in test [4], 91.4%; in test [5], 85.8%; in test [6], 90.4%. Also, the Activity is 65.3% in test [7]; 90% in test [8]; 90.8% in test [9]; 92.1% in test [10]; 17.7% in test [11]. In addition, the IC50 in [2] stood at 23.94 µg/mL (≈ 63.3 µM). For the same compound, the zone of inhibition at 100 µg/disc in the test with Bacillus pumilus, in the test with Xanthomonas oryzae, in the test with Bacillus thuringiensis, with Staphylococcus aureus, in the test on Pseudomonas aeruginosa and in the test with Klebsiella pneumoniae was 0 mm throughout. Besides, the zone of inhibition at 100 µg/disc in the test with Dickeya chrysanthemi is 0 mm. In addition, the median lethal concentration (LC50) in the test with Athelia rolfsii was determined as 1240 µg/mL (≈ 3280 µM); in the test on Rhizoctonia solani, 1030 µg/mL (≈ 2730 µM).
Turning to `Oc1[nH]nc2c1C(c1ccccc1)CC(c1ccccc1)=C2` (configuration not stated), the Activity is 89.1% in test [1]; 40.3% in [2]; 10.9% in test [3]; 73.3% in [4]; 62.5% in test [5]; 89% in test [6]. Besides, the Activity in [7] stood at 40.3%; in test [8], 67.3%; in test [9], 89.2%; in test [10], 90.6%; in test [11] it was 9.1%. The IC50 in test [2] was found to be 58.28 µg/mL (≈ 202 µM). Besides, the zone of inhibition at 100 µg/disc worked out at 0 mm in the test with Bacillus pumilus; 0 mm with Xanthomonas oryzae; 0 mm in the test on Bacillus thuringiensis; 0 mm in the test on Staphylococcus aureus; 0 mm with Pseudomonas aeruginosa; 10 mm in the test with Klebsiella pneumoniae. Also, in the test with Dickeya chrysanthemi, the zone of inhibition at 100 µg/disc amounted to 0 mm. For the same compound, the LC50 in the test with Athelia rolfsii is 873 µg/mL (≈ 3030 µM); with Rhizoctonia solani it was 802 µg/mL (≈ 2780 µM).
On to `COc1ccc(C2CC(c3ccc(Cl)c(Cl)c3)=Cc3n[nH]c(O)c32)cc1` (configuration not stated), for which the Activity was found to be 91.3% in test [1]; 48.5% in [2]; 31% in [3]; 91.1% in test [4]; 86.1% in test [5]; 90.7% in test [6]. Moreover, the Activity was 48.6% in test [7]; 90.4% in test [8]; 91.3% in [9]; 91.5% in test [10]; 17.6% in test [11]. In addition, the IC50 in test [2] stood at 40.98 µg/mL (≈ 106 µM). In addition, the zone of inhibition at 100 µg/disc with Bacillus pumilus, in the test on Xanthomonas oryzae, with Bacillus thuringiensis, with Staphylococcus aureus, in the test on Pseudomonas aeruginosa and with Klebsiella pneumoniae was 0 mm each time. In the test with Dickeya chrysanthemi, the zone of inhibition at 100 µg/disc was 0 mm. For the same compound, the LC50 in the test with Athelia rolfsii came out at 1030 µg/mL (≈ 2660 µM); with Rhizoctonia solani it was 776 µg/mL (≈ 2000 µM).
For `COc1ccc(C2CC(c3ccc(Cl)cc3)=Cc3n[nH]c(O)c32)cc1` (configuration not stated), the Activity was found to be 89.8% in test [1]; 43.2% in [2]; 21.7% in test [3]; 89.9% in test [4]; 68.7% in [5]; 89.7% in test [6]. Moreover, the Activity in [7] worked out at 43.2%; in [8], 86.4%; in [9], 90%; in test [10], 91.2%; in [11], 13.9%. Further, the IC50 in [2] was found to be 42.34 µg/mL (≈ 120 µM). The zone of inhibition at 100 µg/disc in the test with Bacillus pumilus, in the test on Xanthomonas oryzae, in the test with Bacillus thuringiensis, in the test with Staphylococcus aureus, with Pseudomonas aeruginosa and in the test with Klebsiella pneumoniae was 0 mm throughout. For the same compound, in the test on Dickeya chrysanthemi, the zone of inhibition at 100 µg/disc turned out to be 0 mm. Further, the LC50 worked out at 941 µg/mL (≈ 2670 µM) in the test on Athelia rolfsii and 587 µg/mL (≈ 1660 µM) with Rhizoctonia solani.
As to `COc1cc(C2CC(c3ccc(C)cc3)=Cc3n[nH]c(O)c32)cc(OC)c1OC` (configuration not stated), the Activity in [1] was 90.3%; in [2], 56.9%; in test [3], 26.4%; in [4], 90.8%; in test [5], 79.3%; in [6], 90.2%. Moreover, the Activity is 56.9% in [7]; 89.9% in test [8]; 90.6% in test [9]; 91.8% in test [10]; 15% in test [11]. Also, in [2], the IC50 was found to be 29.7 µg/mL (≈ 75.7 µM). For the same compound, the zone of inhibition at 100 µg/disc in the test with Bacillus pumilus, with Xanthomonas oryzae, with Bacillus thuringiensis, in the test on Staphylococcus aureus, in the test with Pseudomonas aeruginosa and in the test on Klebsiella pneumoniae was 0 mm in each case. In addition, in the test with Dickeya chrysanthemi, the zone of inhibition at 100 µg/disc is 0 mm. Besides, the LC50 with Athelia rolfsii worked out at 1170 µg/mL (≈ 2990 µM); with Rhizoctonia solani, 738 µg/mL (≈ 1880 µM).
As to `COc1ccc(C2CC(c3ccccc3)=Cc3n[nH]c(O)c32)cc1OC` (configuration not stated), the Activity is 90.5% in test [1]; 69.9% in test [2]; 30.2% in test [3]; 91.8% in test [4]; 87.6% in [5]; 91.9% in test [6]. In addition, the Activity in test [7] came to 69.9%; in [8], 90.9%; in [9], 90.8%; in test [10], 91.9%; in [11] it was 18.1%. The IC50 in [2] came out at 21.98 µg/mL (≈ 63.1 µM). Also, the zone of inhibition at 100 µg/disc in the test with Bacillus pumilus turned out to be 0 mm; in the test with Xanthomonas oryzae, 0 mm; with Bacillus thuringiensis, 0 mm; in the test on Staphylococcus aureus, 0 mm; with Pseudomonas aeruginosa, 5 mm; with Klebsiella pneumoniae, 0 mm. In addition, the zone of inhibition at 100 µg/disc with Dickeya chrysanthemi was determined as 0 mm. Further, the LC50 stood at 817 µg/mL (≈ 2340 µM) in the test with Athelia rolfsii and 696 µg/mL (≈ 2000 µM) in the test with Rhizoctonia solani.
